The values below come from ChEMBL document CHEMBL3779824, “Design and synthesis of novel chalcones as potent selective monoamine oxidase-B inhibitors” (Eur J Med Chem, 2016).

In series [1] the target is T1, Amine oxidase [flavin-containing] B (Homo sapiens, UniProt P27338).
T1 sequence (P27338 whole entry): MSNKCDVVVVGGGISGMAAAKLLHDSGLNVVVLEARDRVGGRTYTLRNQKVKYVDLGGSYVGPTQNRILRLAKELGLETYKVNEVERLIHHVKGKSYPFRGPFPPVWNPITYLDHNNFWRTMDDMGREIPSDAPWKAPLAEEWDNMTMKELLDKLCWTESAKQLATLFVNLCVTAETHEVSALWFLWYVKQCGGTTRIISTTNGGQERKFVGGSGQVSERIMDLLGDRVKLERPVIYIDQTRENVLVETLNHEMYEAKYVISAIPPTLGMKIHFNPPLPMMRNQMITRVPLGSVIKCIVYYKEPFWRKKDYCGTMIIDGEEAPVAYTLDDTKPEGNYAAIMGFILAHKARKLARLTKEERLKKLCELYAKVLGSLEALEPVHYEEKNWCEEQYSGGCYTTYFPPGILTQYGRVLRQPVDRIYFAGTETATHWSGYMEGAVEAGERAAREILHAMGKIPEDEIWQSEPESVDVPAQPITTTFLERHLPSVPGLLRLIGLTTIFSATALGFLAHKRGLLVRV
The series can be described thus: Inhibition of recombinant human MAOB expressed in baculovirus infected BTI insect cell microsomes at 10 uM using MMTP as substrate preincubated for 5 mins followed by substrate addition by spectrophotometric analysis. The method, boiled down:
(§1)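 Insect-cell microsomes carrying recombinant human enzyme (25 µg per assay) in 0.1 M potassium phosphate. Incubated with inhibitor at 10 µM final (DMSO 3.3% v/v final) for 5 min at 37 °C. Started with MMTP at 0.15 mM. Absorbance increase followed at 420 nm at 37 °C, with v0 from ε 25000 M-1 cm-1. Activity given as a ratio to a DMSO-only control (100%).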

The target of series [2] is T2, Amine oxidase [flavin-containing] A (Homo sapiens, UniProt P21397).
T2 sequence (P21397 whole entry): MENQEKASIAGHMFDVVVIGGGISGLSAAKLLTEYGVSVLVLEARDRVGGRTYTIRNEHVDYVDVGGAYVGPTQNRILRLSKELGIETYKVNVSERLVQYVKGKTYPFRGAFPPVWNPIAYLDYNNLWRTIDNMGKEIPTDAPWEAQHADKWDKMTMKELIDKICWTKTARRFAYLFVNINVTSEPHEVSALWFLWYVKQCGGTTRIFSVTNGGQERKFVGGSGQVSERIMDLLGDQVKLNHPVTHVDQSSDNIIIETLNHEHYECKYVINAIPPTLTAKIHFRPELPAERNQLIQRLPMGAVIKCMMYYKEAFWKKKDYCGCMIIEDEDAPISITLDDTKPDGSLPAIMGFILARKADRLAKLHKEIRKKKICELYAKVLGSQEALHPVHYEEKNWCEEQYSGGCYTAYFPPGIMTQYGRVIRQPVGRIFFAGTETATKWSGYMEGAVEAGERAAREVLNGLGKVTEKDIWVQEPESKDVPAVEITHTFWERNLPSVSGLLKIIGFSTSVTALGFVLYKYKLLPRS
The series can be described thus: Inhibition of recombinant human MAOA expressed in baculovirus infected BTI insect cell microsomes at 10 uM using MMTP as substrate preincubated for 5 mins followed by substrate addition by spectrophotometric analysis. In outline: as §1

Series [3] concerns the target T1, Amine oxidase [flavin-containing] B. Nature of the series: Time-dependent inhibition of recombinant human MAOB expressed in baculovirus infected BTI insect cell microsomes at IC50 using MMTP as substrate preincubated for 5 mins followed by substrate addition measured after 5 to 60 mins by spectrophotometric analysis. In outline: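 Microsomal human MAO-B was preincubated with inhibitor at 0.55 µM final for 5, 15, 30 or 60 min. Residual activity was then measured in the MMTP assay (420 nm, 37 °C). Rates expressed as apparent kcat (min-1); SEM from two replicates.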

Series [4] shares this target. The series can be described thus: Inhibition of recombinant human MAOB expressed in baculovirus infected BTI insect cell microsomes using MMTP as substrate preincubated for 5 mins followed by substrate addition by spectrophotometric analysis. In outline: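 MAO-B in insect-cell microsomes, 25 µg in 0.1 M potassium phosphate with 3.3% v/v DMSO final. Preincubated with inhibitor for 5 min at 37 °C, then MMTP added at 0.15 mM. Absorbance read at 420 nm at 37 °C. Remaining activity relative to the DMSO control was fitted against log10[I] to a dose-response curve for IC50. Mean ± SEM of two experiments.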

Series [5] has the same target. The series can be described thus: Competitive inhibition of human MAOB overexpressed in Pichia pastoris using MMTP as substrate preincubated for 5 mins followed by substrate addition by UV/vis spectrophotometric analysis. The method, boiled down: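 Purified recombinant human MAO-B in reaction buffer containing 0.25% v/v reduced Triton X-100. MMTP assay read at 420 nm in quartz cuvettes under aerobic conditions at 25 °C. MMTP was varied from 0.07 to 2.00 mM and inhibitor from 3 to 40 µM. Apparent kcat (v0/[E]) was plotted against substrate and fitted to competitive, uncompetitive and noncompetitive models to give Ki.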

For orientation: inhibition means the percentage by which the read-out fell short of the control. `O=C(/C=C/c1cccc2c1OCO2)c1ccccc1C(F)(F)F`: in series [1], the inhibition at 10 µM stood at 7%.
Consider `COc1cccc(/C=C/C(=O)c2ccc(SC)cc2)c1OC`, for which the inhibition at 10 µM in series [2] was determined as 0%; in series [1], 36%.
Usually IC50 stands for the concentration needed to halve the response being measured. The Ki is a dissociation constant, usually derived from enzyme kinetics or from competition with a known ligand. Read a low Ki as tighter binding. `O=C(/C=C/c1cccc2c1OCO2)c1cccc(C(F)(F)F)c1`: the inhibition at 10 µM came out at 16% in series [2] and 96% in series [1]. Also, the TDI result in series [3] is “Not Active”. Also, in series [4], the IC50 stood at 550 nM. Also, affinity in series [5] was put at a Ki of 780 nM.
Regarding `COc1cccc(/C=C/C(=O)c2cccc(OC(F)(F)F)c2)c1OC`, the results for the inhibition at 10 µM in series [2] and in series [1] were 0% and 41%, respectively.
Consider `CS(=O)(=O)c1ccc(C(=O)/C=C/c2cccc3c2OCO3)cc1`, for which the inhibition at 10 µM in series [2] was 0%; in series [1] it was 93%. Also, in series [4], the IC50 worked out at 1000 nM. Further, the Ki in series [5] was 720 nM.
Take `COc1cccc(/C=C/C(=O)c2cccc(C(F)(F)F)c2)c1OC`: the inhibition at 10 µM in series [2] was found to be 0%; in series [1], 63%. Also, the IC50 in series [4] came out at 4490 nM.
With `CSc1ccc(C(=O)/C=C/c2cccc3c2OCO3)cc1`, the inhibition at 10 µM in series [2] was determined as 0%; in series [1] it was 86%. Besides, the IC50 in series [4] worked out at 950 nM. Besides, the Ki in series [5] came out at 550 nM.
Consider `COc1cccc(/C=C/C(=O)c2ccccc2C(F)(F)F)c1OC`, for which the inhibition at 10 µM in series [2] was 0%; in series [1], 27%.
As for `O=C(/C=C/c1cccc2c1OCO2)c1cccc(OC(F)(F)F)c1`, the results for the inhibition at 10 µM in series [2] and in series [1] were 0% and 88%, respectively. Besides, the IC50 in series [4] came to 1510 nM. The same compound came in with a Ki in series [5] of 2360 nM.
In the case of `COc1cccc(/C=C/C(=O)c2ccc(S(C)(=O)=O)cc2)c1OC`, the inhibition at 10 µM in series [2] was determined as 0%; in series [1], 90%. Moreover, the IC50 in series [4] stood at 1970 nM. The Ki in series [5] stood at 1150 nM.
